Source: ChEMBL document CHEMBL3407398, “Comparison between loureirin A and cochinchinenin C on the interaction with human serum albumin” (Eur J Med Chem, 2015)

Experiments:
Details in all cases: isolated protein; call rule not given here
[1] = molecular target: T1, Albumin (Homo sapiens, UniProt P02768); test: Binding affinity to human serum albumin assessed as free energy change at 300K by thermodynamic analysis
[2] = molecular target: T1, Albumin; test: Binding affinity to human serum albumin assessed as Stem-Volmer quenching constant at 310K by fluorescence spectroscopy; format: ADME
Summary of the method: (§1)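 Fatty-acid-free HSA, 1.5 × 10^-6 M in 0.1 M Tris-HCl pH 7.4 with 0.1 M NaCl, titrated with ligand from ethanol stock. Each addition equilibrated 5 min. Emission recorded 300–450 nm with excitation at 280 nm, at 300, 305 and 310 K. Constants taken from the linear low-concentration region of Stern-Volmer F0/F plots.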

[3] = molecular target: T1, Albumin; test: Binding affinity to human serum albumin assessed as enthalpy change at 300K by thermodynamic analysis; format: ADME
Summary of the method: (§2)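 Fatty-acid-free HSA, 1.5 × 10^-6 M in 0.1 M Tris-HCl pH 7.4 / 0.1 M NaCl, was titrated with ligand from ethanol stock and equilibrated 5 min per addition. Emission was read 300–450 nm (excitation 280 nm) at 300, 305 and 310 K. Binding constants came from the quenching data across these temperatures, and thermodynamic parameters from their temperature dependence.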

[4] = molecular target: T1, Albumin; test: Binding affinity to human serum albumin assessed as free energy change at 310K by thermodynamic analysis
[5] = molecular target: T1, Albumin; test: Binding affinity to human serum albumin assessed as quenching constant at 305K by fluorescence spectroscopy; format: ADME
Summary of the method: as §1

[6] = molecular target: T1, Albumin; test: Binding affinity to human serum albumin by UV-vis spectrophotometry; format: ADME
Summary of the method: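 UV-vis absorption titration at room temperature in a 10 mm quartz cuvette. HSA was held at 1.5 × 10^-6 M while ligand was varied 0–18 × 10^-6 M, and absorbance change at 280 nm was followed. Spectra of ligand alone at 1.5 × 10^-6 M were also recorded.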

[7] = molecular target: T1, Albumin; test: Binding affinity to human serum albumin assessed as binding constant at 305K by Stem-Volmer plot; format: ADME
Summary of the method: as §2

[8] = molecular target: T1, Albumin; test: Binding affinity to human serum albumin assessed as binding constant at 300K by Stem-Volmer plot; format: ADME
Summary of the method: as §2

[9] = molecular target: T1, Albumin; test: Binding affinity to human serum albumin assessed as Stem-Volmer quenching constant at 305K by fluorescence spectroscopy; format: ADME
Summary of the method: as §1

[10] = molecular target: T1, Albumin; test: Binding affinity to human serum albumin assessed as quenching constant at 310K by fluorescence spectroscopy; format: ADME
Summary of the method: as §1

[11] = molecular target: T1, Albumin; test: Binding affinity to human serum albumin assessed as binding constant at 310K by Stem-Volmer plot; format: ADME
Summary of the method: as §2

[12] = molecular target: T1, Albumin; test: Binding affinity to human serum albumin assessed as induction of protein conformational changes by synchronous fluorescence spectroscopy
[13] = molecular target: T1, Albumin; test: Binding affinity to human serum albumin assessed as Stem-Volmer quenching constant at 300K by fluorescence spectroscopy; format: ADME
Summary of the method: as §1

[14] = molecular target: T1, Albumin; test: Binding affinity to human serum albumin assessed as quenching constant at 300K by fluorescence spectroscopy; format: ADME
Summary of the method: as §1

[15] = molecular target: T1, Albumin; test: Binding affinity to human serum albumin assessed as induction of protein conformational changes by measuring reduction in intensity along with red shift in peak 1 by three-dimensional fluorescence spectroscopy; design: scale not given: the % may be the effect or the level left
Summary of the method: (§3)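 3-D fluorescence of HSA at 1.5 × 10^-6 M, alone and with ligand at a 2:1 ligand/HSA molar ratio, in Tris-HCl pH 7.4 buffer. Excitation scanned 200–480 nm in 10 nm steps, with emission recorded 220–500 nm. Changes in intensity and position of peak 1 were compared.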

[16] = molecular target: T1, Albumin; test: Binding affinity to human serum albumin assessed as free energy change at 305K by thermodynamic analysis
[17] = molecular target: T1, Albumin; test: Binding affinity to human serum albumin assessed as induction of protein conformational changes by measuring reduction in intensity along with blue shift in peak 1 by three-dimensional fluorescence spectroscopy; design: scale not given: the % may be the effect or the level left
Summary of the method: as §3

T1 sequence (P02768 whole entry): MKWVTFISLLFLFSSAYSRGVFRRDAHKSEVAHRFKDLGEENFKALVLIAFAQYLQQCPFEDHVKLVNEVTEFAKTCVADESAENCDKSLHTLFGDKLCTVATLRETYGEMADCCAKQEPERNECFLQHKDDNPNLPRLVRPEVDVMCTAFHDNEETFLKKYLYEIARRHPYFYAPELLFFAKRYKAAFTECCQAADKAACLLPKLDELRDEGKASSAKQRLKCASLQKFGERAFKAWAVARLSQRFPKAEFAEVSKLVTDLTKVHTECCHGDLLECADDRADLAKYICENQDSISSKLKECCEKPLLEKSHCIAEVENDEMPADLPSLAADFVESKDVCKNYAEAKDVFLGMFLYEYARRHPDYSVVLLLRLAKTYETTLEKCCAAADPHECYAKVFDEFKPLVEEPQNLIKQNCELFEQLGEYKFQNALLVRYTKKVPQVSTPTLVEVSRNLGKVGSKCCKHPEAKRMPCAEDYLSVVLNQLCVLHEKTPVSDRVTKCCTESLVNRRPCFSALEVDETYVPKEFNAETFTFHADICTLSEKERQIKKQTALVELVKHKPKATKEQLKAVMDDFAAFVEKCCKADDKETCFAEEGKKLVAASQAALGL

deltaG [1] [kcal/mol] | KSV [2] [×10⁴ /M] | deltaH [3] [kcal/mol] | deltaG [4] [kcal/mol] | Kq [5] [×10¹² /M/s] | Activity [6] | K [7] [×10⁴ /M] | K [8] [×10⁴ /M] | KSV [9] [×10⁴ /M] | Kq [10] [×10¹² /M/s] | K [11] [×10⁴ /M] | Activity [12] | KSV [13] [×10⁴ /M] | Kq [14] [×10¹² /M/s] | Activity [15] [%] | deltaG [16] [kcal/mol] | Activity [17] [%] | Compound
-6.998 | 6.24 | -7.643 | -6.977 | 7.98 | Active | 9.51 | 12.91 | 7.98 | 6.24 | 8.56 | Active | 9.85 | 9.85 | 28 | -6.986 |  | COc1ccc(CCC(=O)c2ccc(O)cc2)c(OC)c1
-7.431 | 12.15 | -13.37 | -7.232 | 14.95 | Active | 18.62 | 25.32 | 14.95 | 12.15 | 12.32 | Active | 17.69 | 17.69 |  | -7.33 | 14 | COc1ccc(C(CCc2ccc(O)cc2OC)c2cc(CCC(=O)c3ccc(O)cc3)c(OC)cc2O)cc1 (configuration not stated) [COCHINCHINENIN C]
